Measurements from different studies.
Protocols differ between the studies behind these lines.
DRD3: D(3) dopamine receptor (DRD3, Homo sapiens, UniProt P35462)
SLC6A3: Sodium-dependent dopamine transporter (SLC6A3, Homo sapiens, UniProt Q01959)
PDE10A: cAMP and cAMP-inhibited cGMP 3',5'-cyclic phosphodiesterase 10A (PDE10A, Homo sapiens, UniProt Q9Y233)

Compound	target	assay	system	conditions	measurement	value
Cc1ccc(NS(=O)(=O)c2c(C)[nH]c(C)c2C(=O)N2CCC(F)(F)C2)cc1Cl	DRD3	β-arrestin recruitment, agonist	–	90 min	Emax	95%
CSc1nc(NCCC2CC2)c2ncn([C@H]3[C@H](O)[C@H](O)[C@@H]4C[C@@H]43)c2n1	SLC6A3	ligand displacement, radioligand	–	10 µM	inhibition	16%
Cc1[nH]c(C)c(S(=O)(=O)Nc2ccc(C(F)(F)F)c(Cl)c2)c1C(=O)N1CCC(F)(F)C1	DRD3	β-arrestin recruitment, agonist	–	90 min	Emax	103%
COc1cc2ncnc(C(=O)c3cccc4ccccc34)c2cc1OC	PDE10A	enzyme activity, inhibitor, FP	–	0.1 µM	inhibition	52%
CCOC(=O)[C@@]12C[C@@H]1[C@@H](n1cnc3c(NCCCCCc4ccccc4)nc(C#Cc4ccc(Cl)s4)nc31)[C@H](O)[C@@H]2O	SLC6A3	transporter uptake, inhibitor, radiometric	HEK293	10 µM	inhibition	< 5%
COc1ccc2nccc(Cc3cccc(-c4ccc(CO)cc4)c3)c2c1	PDE10A	enzyme activity, inhibitor, FP	–	0.1 µM	inhibition	0%
CNC(=O)[C@@]12C[C@@H]1[C@@H](n1cnc3c(Nc4ccccc4)nc(C#Cc4ccc(Cl)s4)nc31)[C@H](O)[C@@H]2O	SLC6A3	ligand displacement, radioligand	–	10 µM	inhibition	84%
Cc1[nH]c(C)c(S(=O)(=O)Nc2cc(Cl)cc(C(F)(F)F)c2)c1C(=O)N1CCC(F)(F)C1	DRD3	β-arrestin recruitment, agonist	–	90 min	Emax	101%
COc1ccc(C(=O)c2ncnc3cc(OC)c(OC)cc23)cc1	PDE10A	enzyme activity, inhibitor, FP	–	0.1 µM	inhibition	39%
Cc1[nH]c(C)c(S(=O)(=O)Nc2ccc(C(F)(F)F)c(Cl)c2)c1C(=O)N1CCC(O)C1 (stereo not drawn)	DRD3	β-arrestin recruitment, agonist	–	90 min	Emax	89%
CCCCC(=O)Nc1ccc(-c2ccc3ncn(CCC)c(=O)c3c2)cn1	Dual specificity protein kinase CLK4 (CLK4, Homo sapiens, UniProt Q9HAZ1)	binding, competition with immobilised ligand	–	0.5 µM	remaining binding	86%
N#CC[C@@]12C[C@@H]1[C@@H](n1cnc3c(Nc4ccccc4)nc(I)nc31)[C@H](O)[C@@H]2O	SLC6A3	ligand displacement, radioligand	–	10 µM	inhibition	54%
Cc1[nH]c(C)c(S(=O)(=O)Nc2ccc(C(C)C)cc2)c1C(=O)N1CCCC1	DRD3	β-arrestin recruitment, agonist	–	90 min	Emax	96%
CCOC(=O)C12CC1C(n1ccc3c(NC4CC4)nc(C#Cc4ccccc4)nc31)C(O)C2O (stereo not drawn)	SLC6A3	ligand displacement, radioligand	–	10 µM	inhibition	-260%
COc1ccc2c(Cc3ccc(OC)c(OC)c3)nccc2c1	PDE10A	enzyme activity, inhibitor, FP	–	0.1 µM	inhibition	25%
Cc1[nH]c(C)c(S(=O)(=O)Nc2ccc(C(=O)C(F)(F)F)c(Cl)c2)c1C(=O)N1CCC(F)(F)C1	DRD3	β-arrestin recruitment, agonist	–	90 min	Emax	96%
CCOC(=O)[C@@]12C[C@@H]1[C@@H](n1cnc3c(Nc4ccccc4)nc(I)nc31)[C@H](O)[C@@H]2O	SLC6A3	ligand displacement, radioligand	–	10 µM	inhibition	32%
Cc1[nH]c(C)c(S(=O)(=O)Nc2ccc(C(F)(F)F)c(Br)c2)c1C(=O)N1CCCC1	DRD3	β-arrestin recruitment, agonist	–	90 min	Emax	91%
COc1cc2ncnc(Cc3cccc(-c4ccc(C)cc4)c3)c2cc1OC	PDE10A	enzyme activity, inhibitor, FP	–	0.1 µM	inhibition	78%
N#C[C@@]12C[C@@H]1[C@@H](n1cnc3c(Nc4ccccc4)nc(C#Cc4ccc(Cl)s4)nc31)[C@H](O)[C@@H]2O	SLC6A3	ligand displacement, radioligand	–	10 µM	inhibition	74%
COc1ccc2oc(-c3ccc4nc(N)oc4c3)c/c(=N\c3ccccc3NC(=O)CCN)c2c1	Activated CDC42 kinase 1 (TNK2, Homo sapiens, UniProt Q07912)	binding	–	1 µM	remaining binding	100%
COc1cc2ncnc(Cc3cccc(-c4ccc(CO)cc4)c3)c2cc1OC	PDE10A	enzyme activity, inhibitor, FP	–	0.1 µM	inhibition	66%
C1=C/COCc2cc(ccc2OCCN2CCCC2)Nc2nccc(n2)-c2cccc(c2)COC/1	Serine/threonine-protein kinase D1 (PRKD1, Homo sapiens, UniProt Q15139)	binding	–	0.1 µM	remaining binding	100%
COc1ccc2c(Cc3ccc(OC)c(OC)c3)ccnc2c1	PDE10A	enzyme activity, inhibitor, FP	–	0.1 µM	inhibition	33%
CCOC(=O)[C@@]12C[C@@H]1[C@@H](n1cnc3c(NCCO)nc(I)nc31)[C@H](O)[C@@H]2O	SLC6A3	ligand displacement, radioligand	–	10 µM	inhibition	20%
Cc1ccc(NS(=O)(=O)c2c(C)[nH]c(C)c2C(=O)N2CCC2)cc1Cl	DRD3	β-arrestin recruitment, agonist	–	90 min	Emax	96%
COc1ccc2nccc(Cc3ccc(OC)c(OC)c3)c2c1	PDE10A	enzyme activity, inhibitor, FP	–	0.1 µM	inhibition	3%
